The source of these data is the RNAGym collection of RNA variant scans (doi:10.1101/gad.245936.114).

B1: tRNA (parent)
chain: CUCUCGGUAGCCAAGUUGGUUUAAGGCGCAAGACUUUAAUUUAUCACUACGAAAUCUUGAGAUCGGGCGUUCGACUCGCCCCCGGGAGAUUUUUUCCUCGAGCAA

This sample holds only a part of the variants without activity.

Variants of B1 are the subject of this data set. In words: nonsense suppression (GFP-seq) (ratio to wild type); higher = more function; SUP4oc tRNA, yeast GFP reporter sort-seq. An outline of the steps:
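Sorted GFP/RFP bins of yeast were each Illumina-sequenced with a phred ≥30 cutoff; the cells held a genome-integrated ochre-suppressor tRNA variant from a library with ~3% random mutations, a galactose-driven GFP ochre reporter, and RFP. Culture was in raffinose/galactose medium containing 80 mg/L adenine. Nonsense suppression, termed GFPSEQ, is the median GFP/RFP of the bins weighted by each variant's estimated cell share per bin, relative to the unmutated parent tRNA, for variants reaching ≥100 reads and ≥30 cells.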
Regarding C81U G88U, the nonsense suppression is 0.0501. For the variant G84A G88U, the nonsense suppression is no more than 0.026. As to C80G G84A, the nonsense suppression was no more than 0.026. Under C79G C82G stands no more than 0.026; under G78U G85C, 0.0488; under G78C G85U, 0.232. Regarding G78C G84U, the nonsense suppression came out at 0.0271.

Regarding C79A A87C, the nonsense suppression was no more than 0.026. In the case of G84C G85C, the nonsense suppression turned out to be 0.0289. Take G78A G85U: the nonsense suppression is 0.0673. Under C80U stands 0.697; under G85C A89C, no more than 0.026. With C82A G84U, the nonsense suppression was no more than 0.026. Consider C81U, for which the nonsense suppression amounted to 1.16.

In the case of C79U, the nonsense suppression came out at 0.879.

For the variant G78A C83U, the nonsense suppression was 0.0266. In the case of G78A G86A G88C, the nonsense suppression is no more than 0.026. Take G84A A87G: the nonsense suppression is 0.157. The result for G78U reads 0.63; that for G78C, 0.202; that for G78U C82U, 0.105. Regarding G85U G88A, the nonsense suppression was found to be 0.0446. In the case of C81A A89C, the nonsense suppression was no more than 0.026. Regarding C80A C82U, the nonsense suppression is no more than 0.026. The result for C79U G86C reads 0.0687. Turning to G88U A89C, the nonsense suppression was no more than 0.026. The result for G88U A89G reads no more than 0.026; that for C82A G85U, 0.0445.

G78A G84U: the nonsense suppression stood at 0.0325. As to G78A G84A, the nonsense suppression stood at 0.459. Consider C80A G86A, for which the nonsense suppression was no more than 0.026. C80U G88A: the nonsense suppression amounted to 0.0263.

For the variant C82A C83U, the nonsense suppression was no more than 0.026.

Take C80U G85A: the nonsense suppression is 0.733. With C80U G84A, the nonsense suppression was 0.125. As for C81U G84A, the nonsense suppression is 0.0642. Take C81U G84U: the nonsense suppression was 0.065.

On to G78C A89U, for which the nonsense suppression is no more than 0.026. Under C81A G85U stands no more than 0.026. On to C83U G84U, for which the nonsense suppression turned out to be 0.027. Under A87G stands 1.16. As to C82U G85A, the nonsense suppression was determined as 0.99. For C81U A87G, the nonsense suppression is 0.239.

As for G85A G88C, the nonsense suppression is no more than 0.026. The result for C79A G84C reads no more than 0.026; that for G85A A87U, 0.19. As for G85A A87G, the nonsense suppression worked out at 1.18. Turning to G86C, the nonsense suppression was no more than 0.026. In the case of G86U, the nonsense suppression was no more than 0.026. As to C79A C83A, the nonsense suppression was no more than 0.026. Regarding G85A, the nonsense suppression stood at 0.982. Take G85U: the nonsense suppression came to 1.12. Regarding G85C, the nonsense suppression stood at 0.163. Turning to G78U G84A, the nonsense suppression was 0.0428. On to C83U A87G, for which the nonsense suppression was 0.0621. In the case of C83U A87U, the nonsense suppression is no more than 0.026. In the case of C81G A87G, the nonsense suppression was 0.0415. Under G78A G88C stands 0.0845.

For C82U, the nonsense suppression is 1.05. On to C81G G88A, for which the nonsense suppression was no more than 0.026. The result for G84A G86U reads no more than 0.026; that for G88C, 0.028; that for G86U A87U, no more than 0.026. Under C83U stands 0.535. Turning to G86C A87G, the nonsense suppression was determined as 0.0881. The result for C80U A87U reads 0.035; that for C82A A87U, no more than 0.026. Take C83U G86A: the nonsense suppression is no more than 0.026. The result for C81A A87U reads no more than 0.026. Take G78U C83A: the nonsense suppression is 0.0425.
